According to ChEMBL document CHEMBL4732225, “Identification of a new class of HBV capsid assembly modulator” (Bioorg Med Chem Lett, 2021):

Legend:
[1] = Metabolic stability in human microsomes assessed as intrinsic clearance; format: ADME, Microsome
[2] = Tmax in Sprague-Dawley rat at 5 mg/kg, po; format: ADME, organism-based; conditions: in vivo
How it was run: (§1)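 Sprague-Dawley rats, n = 3. Oral dose 5 mg/kg in 70% PEG400 vehicle; IV dose 1.25 mg/kg in saline vehicle.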

[3] = Oral bioavailability in Beagle dog at […]; format: ADME, organism-based, Canis lupus familiaris; conditions: in vivo, dose 2.5 mg/kg
[4] = Volume of distribution at steady state in Sprague-Dawley rat at 5 mg/kg, po or 1.25 mg/kg, iv; format: ADME, organism-based; conditions: in vivo, read-out: Vdss; how it was run: as §1
[5] = AUC (0 to infinity) in Beagle dog at […], po; format: ADME, organism-based, Canis lupus familiaris; parameters: route oral, time infinity, dose 2.5 mg/kg; conditions: in vivo
[6] = Half life in Sprague-Dawley rat at 5 mg/kg, po or 1.25 mg/kg, iv; format: ADME, organism-based; conditions: in vivo; how it was run: as §1
[7] = Cmax in Sprague-Dawley rat at 5 mg/kg, po; format: ADME, organism-based; parameters: route oral, dose 5 mg/kg; conditions: in vivo; how it was run: as §1
[8] = Cmax in Beagle dog at […], po; format: ADME, organism-based, Canis lupus familiaris; parameters: route oral, dose 2.5 mg/kg; conditions: in vivo
[9] = Oral bioavailability in Sprague-Dawley rat at 5 mg/kg; format: ADME, organism-based; conditions: in vivo; how it was run: as §1
[10] = AUC (0 to infinity) in Sprague-Dawley rat at 5 mg/kg, po; format: ADME, organism-based; parameters: time infinity, route oral, dose 5 mg/kg; conditions: in vivo; how it was run: as §1
[11] = Half life in Beagle dog at […], po or 1 mg/kg, iv; format: ADME, organism-based, Canis lupus familiaris; conditions: in vivo, dose 2.5 mg/kg
[12] = Ratio of drug level in liver to plasma in Sprague-Dawley rat at 5 mg/kg, po or 1.25 mg/kg, iv; format: ADME, organism-based; conditions: liver and plasma; how it was run: as §1
[13] = Plasma clearance in Sprague-Dawley rat at 5 mg/kg, po or 1.25 mg/kg, iv; format: ADME, organism-based; how it was run: as §1
[14] = Tmax in Beagle dog at […], po; format: ADME, organism-based, Canis lupus familiaris; conditions: in vivo, dose 2.5 mg/kg
[15] = Volume of distribution at steady state in Beagle dog at […], po or 1 mg/kg, iv; format: ADME, organism-based, Canis lupus familiaris; conditions: in vivo, dose 2.5 mg/kg, read-out: Vdss

Row | CLint scaled [1] [mL/min/kg] | SMILES | also measured
1 | 33 | O=C(Nc1cccc(Cl)c1)N1CCc2[nH]nc(-c3cscn3)c2C1 | –
2 | 21 | C[C@H]1Cc2[nH]nc(-c3cscn3)c2CN1C(=O)Nc1ccc(F)c(Cl)c1 | –
3 | 20 | C[C@H]1Cc2[nH]nc(-c3cscn3)c2CN1C(=O)Nc1cccc(Cl)c1 | –
4 | 356 | O=C(Nc1cccc(Cl)c1)N1CCc2[nH]nc(-c3cccs3)c2C1 | –
5 | 53 | O=C(Nc1cccc(Cl)c1)N1CCc2[nH]nc(-c3nccs3)c2C1 | –
6 | 15 | C[C@H]1Cc2[nH]nc(-c3ccccc3)c2CN1C(=O)Nc1cccc(Cl)c1 | –
7 | 146 | C[C@H]1Cc2c(c(-c3cccs3)nn2C)CN1C(=O)Nc1cccc(Cl)c1 | –
8 | 17 | C[C@H]1Cc2[nH]nc(-c3cccs3)c2CN1C(=O)Nc1cccc(Cl)c1 | –
9 | 22 | CC[C@H]1Cc2[nH]nc(-c3ccccc3)c2CN1C(=O)Nc1cccc(Cl)c1 | –
10 | 13 | C[C@H]1Cc2[nH]nc(-c3cscn3)c2CN1C(=O)Nc1ccc(F)c(C#N)c1 | Tmax [2]: 6 h; F [3]: 73%; Vd [4]: 2.97 L/kg; AUC [5]: 1620 ng·h/mL; half-life [6]: 2.28 h; Cmax [7]: 73 ng/mL; Cmax [8]: 472 ng/mL; bioavailability [9]: 38%; AUC(0-inf) [10]: 1030 ng·h/mL; half-life [11]: 2.17 h; Kp [12]: 17; clearance [13]: 30.7 mL/min/kg; Tmax [14]: 1 h; Vd [15]: 3 L/kg
11 | 160 | O=C(Nc1cccc(Cl)c1)N1CCc2[nH]nc(-c3ccsc3)c2C1 | –
12 | 24 | C[C@H]1Cc2[nH]nc(-c3cscn3)c2CN1C(=O)Nc1ccc(F)c(Br)c1 | –
13 | 12 | C[C@H]1Cc2[nH]nc(-c3cscn3)c2CN1C(=O)Nc1ccnc(Br)c1F | –
14 | 43 | C[C@@H]1Cc2[nH]nc(-c3ccccc3)c2CN1C(=O)Nc1cccc(Cl)c1 | –
15 | 50 | O=C(Nc1cccc(Cl)c1)N1CCc2[nH]nc(-c3cocn3)c2C1 | –
16 | 14 | Cc1cc(NC(=O)N2Cc3c(-c4cscn4)n[nH]c3C[C@@H]2C)ccc1F | –
